Results as given in ChEMBL document CHEMBL3120154, “2-[N-Alkyl(R-phenyl)-aminomethyl]-3-phenyl-7-trifluoromethylquinoxalines as anticancer agents inhibitors of folate enzymes” (Eur J Med Chem, 2014).

Columns and labels:
Format in all cases: functional
[1] = system: SK-MEL-28; assay: Cytotoxicity against human SK-MEL-28 cells at 10^-5 M after 48 hrs by SRB assay; settings: SK-MEL-28, 48 h, read-out: GI
In short: (§1)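 Second-stage screen in the 60-cell-line human tumor panel at NCI, over a 5-log range (100, 10, 1, 0.1, 0.01 micromolar). Cells were exposed to drug for 48 h and growth was estimated with a sulforhodamine B protein stain. The value is percent growth inhibition at each concentration.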

[2] = system: SW-620; assay: Cytotoxicity against human SW620 cells at 10^-5 M after 48 hrs by SRB assay; settings: SW-620, 48 h, read-out: GI
[3] = system: SK-MEL-2; assay: Cytotoxicity against human SK-MEL-2 cells at 10^-5 M after 48 hrs by SRB assay; settings: SK-MEL-2, 48 h, read-out: GI; in short: as §1
[4] = system: OVCAR-8; assay: Cytotoxicity against human OVCAR8 cells at 10^-6 M after 48 hrs by SRB assay; settings: OVCAR-8, 48 h, read-out: GI; in short: as §1
[5] = system: A498; assay: Cytotoxicity against human A498 cells at 10^-6 M after 48 hrs by SRB assay; settings: A498, 48 h, read-out: GI
In short: (§2)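 Run by NCI on its 60-line human tumor cell panel, after a three-cell-line prescreen. Cells were exposed to drug for 48 h over a 5-log range: 100, 10, 1, 0.1 and 0.01 micromolar. Growth was estimated by sulforhodamine B (SRB) protein staining. Percent growth inhibition (I%) was recorded at each concentration relative to untreated control cells.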

[6] = system: BT-549; assay: Cytotoxicity against human BT549 cells at 10^-5 M after 48 hrs by SRB assay; settings: BT-549, 48 h, read-out: GI; in short: as §2
[7] = system: DU-145; assay: Cytotoxicity against human DU145 cells at 10^-6 M after 48 hrs by SRB assay; settings: DU-145, 48 h, read-out: GI; in short: as §2
[8] = system: UACC-62; assay: Cytotoxicity against human UACC62 cells at 10^-5 M after 48 hrs by SRB assay; settings: UACC-62, 48 h, read-out: GI
[9] = Cytotoxicity against human Hs578T cells at 10^-6 M after 48 hrs by SRB assay; settings: Hs-578T, read-out: GI; in short: as §2
[10] = system: NCI-H460; assay: Cytotoxicity against human NCI-H460 cells at 10^-5 M after 48 hrs by SRB assay; settings: NCI-H460, 48 h, read-out: GI
In short: (§3)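 Run in the NCI 60-cell-line screen after a three-line prescreen. Cells got a 48 h drug exposure; viability/growth was estimated with the sulforhodamine B protein assay. Growth inhibition (I%) was recorded at 100, 10, 1, 0.1 and 0.01 micromolar. Percent growth is relative to untreated control cells, and negative values indicate cell kill.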

[11] = system: RXF 393; assay: Cytotoxicity against human RXF393 cells at 10^-6 M after 48 hrs by SRB assay; settings: RXF 393, 48 h, read-out: GI; in short: as §1
[12] = system: CCRF-CEM; assay: Cytotoxicity against human CCRF-CEM cells at 10^-5 M after 48 hrs by SRB assay; settings: read-out: GI; in short: as §2
[13] = system: NCI/ADR-RES; assay: Cytotoxicity against human NCI/ADR-RES cells at 10^-5 M after 48 hrs by SRB assay; settings: read-out: GI; in short: as §3
[14] = Cytotoxicity against human OVCAR4 cells at 10^-5 M after 48 hrs by SRB assay; settings: OVCAR-4, 48 h, read-out: GI; in short: as §1
[15] = system: SK-MEL-5; assay: Cytotoxicity against human SK-MEL-5 cells at 10^-5 M after 48 hrs by SRB assay; settings: SK-MEL-5, 48 h, read-out: GI; in short: as §1
[16] = system: T47D; assay: Cytotoxicity against human T47D cells at 10^-6 M after 48 hrs by SRB assay; settings: read-out: GI
[17] = Cytotoxicity against human Hs578T cells at 10^-5 M after 48 hrs by SRB assay; settings: Hs-578T, read-out: GI; in short: as §2
[18] = system: SF-268; assay: Cytotoxicity against human SF268 cells at 10^-6 M after 48 hrs by SRB assay; settings: SF-268, 48 h, read-out: GI; in short: as §1
[19] = system: SF-268; assay: Cytotoxicity against human SF268 cells at 10^-5 M after 48 hrs by SRB assay; settings: SF-268, 48 h, read-out: GI; in short: as §1
[20] = system: MDA-MB-435; assay: Cytotoxicity against human MDA-MB-435 cells at 10^-6 M after 48 hrs by SRB assay; settings: MDA-MB-435, 48 h, read-out: GI; in short: as §3
[21] = system: RXF 393; assay: Cytotoxicity against human RXF393 cells at 10^-5 M after 48 hrs by SRB assay; settings: RXF 393, 48 h, read-out: GI; in short: as §1
[22] = system: KM12; assay: Cytotoxicity against human KM12 cells at 10^-6 M after 48 hrs by SRB assay; settings: KM12, 48 h, read-out: GI; in short: as §3
[23] = system: KM12; assay: Cytotoxicity against human KM12 cells at 10^-5 M after 48 hrs by SRB assay; settings: KM12, 48 h, read-out: GI; in short: as §3
[24] = system: T47D; assay: Cytotoxicity against human T47D cells at 10^-5 M after 48 hrs by SRB assay; settings: read-out: GI
[25] = system: CAKI-1; assay: Cytotoxicity against human Caki1 cells at 10^-5 M after 48 hrs by SRB assay; settings: CAKI-1, 48 h, read-out: GI; in short: as §2
[26] = system: HCT-116; assay: Cytotoxicity against human HCT116 cells at 10^-5 M after 48 hrs by SRB assay; settings: HCT-116, 48 h, read-out: GI; in short: as §2
[27] = system: A549; assay: Cytotoxicity against human A549 cells at 10^-5 M after 48 hrs by SRB assay; settings: A549, 48 h, read-out: GI; in short: as §2
[28] = system: SNB-75; assay: Cytotoxicity against human SNB75 cells at 10^-5 M after 48 hrs by SRB assay; settings: SNB-75, 48 h, read-out: GI
[29] = system: NCI-H460; assay: Cytotoxicity against human NCI-H460 cells at 10^-6 M after 48 hrs by SRB assay; settings: NCI-H460, 48 h, read-out: GI; in short: as §3
[30] = system: HCT-15; assay: Cytotoxicity against human HCT15 cells at 10^-5 M after 48 hrs by SRB assay; settings: HCT-15, 48 h, read-out: GI; in short: as §2
[31] = system: U-251; assay: Cytotoxicity against human U251 cells at 10^-6 M after 48 hrs by SRB assay; settings: U-251, 48 h, read-out: GI
[32] = system: NCI-H226; assay: Cytotoxicity against human NCI-H226 cells at 10^-8 M after 48 hrs by SRB assay; settings: NCI-H226, 48 h, read-out: GI
[33] = system: NCI/ADR-RES; assay: Cytotoxicity against human NCI/ADR-RES cells at 10^-8 M after 48 hrs by SRB assay; settings: read-out: GI
[34] = system: MDA-MB-435; assay: Cytotoxicity against human MDA-MB-435 cells at 10^-7 M after 48 hrs by SRB assay; settings: MDA-MB-435, 48 h, read-out: GI
[35] = Cytotoxicity against human OVCAR4 cells at 10^-8 M after 48 hrs by SRB assay; settings: OVCAR-4, 48 h, read-out: GI
[36] = system: SK-MEL-5; assay: Cytotoxicity against human SK-MEL-5 cells at 10^-7 M after 48 hrs by SRB assay; settings: SK-MEL-5, 48 h, read-out: GI
[37] = Cytotoxicity against human UO31 cells at 10^-8 M after 48 hrs by SRB assay; settings: UO-31, 48 h, read-out: GI
[38] = system: DU-145; assay: Cytotoxicity against human DU145 cells at 10^-8 M after 48 hrs by SRB assay; settings: DU-145, 48 h, read-out: GI
[39] = Cytotoxicity against human UO31 cells at 10^-6 M after 48 hrs by SRB assay; settings: UO-31, 48 h, read-out: GI

C#CCN(Cc1nc2cc(C(F)(F)F)ccc2nc1-c1ccccc1)c1ccc(C)cc1
inhibition of growth at 10 µM [1]: 71%
inhibition of growth at 10 µM [2]: 82%
inhibition of growth at 10 µM [3]: 72%
inhibition of growth at 1 µM [4]: < 40%
inhibition of growth at 1 µM [5]: < 40%
inhibition of growth at 10 µM [6]: < 40%
inhibition of growth at 1 µM [7]: < 40%
inhibition of growth at 10 µM [8]: 91%
inhibition of growth at 1 µM [9]: < 40%
inhibition of growth at 10 µM [10]: 75%
inhibition of growth at 1 µM [11]: < 40%
inhibition of growth at 10 µM [12]: < 40%
inhibition of growth at 10 µM [13]: 113%
inhibition of growth at 10 µM [14]: 63%
inhibition of growth at 10 µM [15]: 99%
inhibition of growth at 1 µM [16]: 90%
inhibition of growth at 10 µM [17]: 88%
inhibition of growth at 1 µM [18]: < 40%
inhibition of growth at 10 µM [19]: 50%
inhibition of growth at 1 µM [20]: 104%
inhibition of growth at 10 µM [21]: 70%
inhibition of growth at 1 µM [22]: < 40%
inhibition of growth at 10 µM [23]: 137%
inhibition of growth at 10 µM [24]: 78%
inhibition of growth at 10 µM [25]: 82%
inhibition of growth at 10 µM [26]: 79%
inhibition of growth at 10 µM [27]: 55%
inhibition of growth at 10 µM [28]: 118%
inhibition of growth at 1 µM [29]: 62%
inhibition of growth at 10 µM [30]: 110%
inhibition of growth at 1 µM [31]: < 40%

CCN(Cc1nc2cc(C(F)(F)F)ccc2nc1-c1ccccc1)c1ccc(OC)c(OC)c1
inhibition of growth at 10 µM [1]: < 40%
inhibition of growth at 10 µM [2]: 18%
inhibition of growth at 10 µM [3]: 15%
inhibition of growth at 1 µM [4]: 45%
inhibition of growth at 1 µM [5]: 26%
inhibition of growth at 10 µM [6]: 33%
inhibition of growth at 1 µM [7]: < 40%
inhibition of growth at 10 µM [8]: 24%
inhibition of growth at 1 µM [9]: < 40%
inhibition of growth at 10 µM [10]: 25%
inhibition of growth at 1 µM [11]: 57%
inhibition of growth at 10 µM [12]: 70%
inhibition of growth at 0.01 µM [32]: < 40%
inhibition of growth at 10 µM [13]: 21%
inhibition of growth at 0.01 µM [33]: < 40%
inhibition of growth at 10 µM [14]: < 40%
inhibition of growth at 0.1 µM [34]: < 40%
inhibition of growth at 10 µM [15]: 17%
inhibition of growth at 1 µM [16]: < 40%
inhibition of growth at 10 µM [17]: 43%
inhibition of growth at 1 µM [18]: < 40%
inhibition of growth at 10 µM [19]: 15%
inhibition of growth at 1 µM [20]: < 40%
inhibition of growth at 10 µM [21]: 102%
inhibition of growth at 1 µM [22]: < 40%
inhibition of growth at 0.01 µM [35]: < 40%
inhibition of growth at 10 µM [23]: < 40%
inhibition of growth at 10 µM [24]: 24%
inhibition of growth at 0.1 µM [36]: < 40%
inhibition of growth at 10 µM [25]: 29%
inhibition of growth at 0.01 µM [37]: < 40%
inhibition of growth at 10 µM [26]: 43%
inhibition of growth at 10 µM [27]: 79%
inhibition of growth at 10 µM [28]: < 40%
inhibition of growth at 0.01 µM [38]: < 40%
inhibition of growth at 1 µM [29]: < 40%
inhibition of growth at 10 µM [30]: 17%
inhibition of growth at 1 µM [31]: < 40%
inhibition of growth at 1 µM [39]: < 40%
